# Experimental data taken from ChEMBL document CHEMBL4346740, “Development of novel lithocholic acid derivatives as vitamin D receptor agonists” (Bioorg Med Chem, 2019).
# Active and inactive are the calls of the source. The calls are words filed in the database; no cut-off is given here.
# How the values were obtained:
# [1] = molecular target: T1, Vitamin D3 receptor (Homo sapiens) (UniProt P11473); test: Transactivation of VDR in human […] cell assessed as cell differentiation at 10^-7 to 10^-5 M measured after 4 days by NBT dye-based assay
# T1 sequence (whole entry): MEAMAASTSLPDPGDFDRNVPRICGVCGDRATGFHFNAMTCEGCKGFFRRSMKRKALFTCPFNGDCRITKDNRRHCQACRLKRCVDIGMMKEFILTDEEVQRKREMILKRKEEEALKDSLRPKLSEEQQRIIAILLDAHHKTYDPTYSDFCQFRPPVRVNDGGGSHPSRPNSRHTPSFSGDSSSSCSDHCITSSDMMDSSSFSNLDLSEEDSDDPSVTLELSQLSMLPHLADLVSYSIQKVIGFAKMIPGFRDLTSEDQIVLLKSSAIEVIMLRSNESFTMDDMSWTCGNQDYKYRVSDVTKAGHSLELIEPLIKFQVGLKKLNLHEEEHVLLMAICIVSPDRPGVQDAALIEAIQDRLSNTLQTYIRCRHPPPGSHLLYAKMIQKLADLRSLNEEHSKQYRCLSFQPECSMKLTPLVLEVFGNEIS
# Outline: (§1)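 HL-60 cells grown in RPMI-1640 with 5% FBS, diluted to 8.0 × 10^4 cells/mL. Compound added from ethanol solution; ethanol-only control; 1α,25(OH)2D3 run alongside each time. Incubated 4 days at 37 °C, 5% CO2. Cells then exposed 20 min at 37 °C to 0.2% NBT with TPA (200 ng/mL) in PBS. Formazan-positive percentage scored in at least 200 cells.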
# [2] = molecular target: T1, Vitamin D3 receptor (Homo sapiens); test: Transactivation of VDR in human […] cell assessed as cell differentiation at 10^-5 M measured after 4 days by NBT dye-based assay; outline: as §1
# [3] = molecular target: T1, Vitamin D3 receptor (Homo sapiens); test: Transactivation of human VDR expressed in COS-7 cells transfected with mouse […] for 24 hrs by luciferase based reporter gene assay; format: cell-based
# Outline: (§2)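 COS-7 cells in DMEM with 5% FCS, lipofected at 24 h with SPPx3-TK-LUC (three mouse osteopontin VDRE copies), pCMX-hVDR and pRL-CMV. After 4 h, switched to DMEM with 1% FCS. Next day, compound, 1α,25(OH)2D3 or ethanol vehicle added for 24 h. Lysate luciferase normalized to sea pansy internal control; triplicate.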
# [4] = molecular target: T2, Vitamin D3 receptor (Bos taurus) (UniProt Q28037); test: Displacement of [3H]1alpha,25(OH)2D3 from bovine thymus VDR incubated for 19 hrs by radioactivity based competitive binding assay
# T2 sequence (whole entry): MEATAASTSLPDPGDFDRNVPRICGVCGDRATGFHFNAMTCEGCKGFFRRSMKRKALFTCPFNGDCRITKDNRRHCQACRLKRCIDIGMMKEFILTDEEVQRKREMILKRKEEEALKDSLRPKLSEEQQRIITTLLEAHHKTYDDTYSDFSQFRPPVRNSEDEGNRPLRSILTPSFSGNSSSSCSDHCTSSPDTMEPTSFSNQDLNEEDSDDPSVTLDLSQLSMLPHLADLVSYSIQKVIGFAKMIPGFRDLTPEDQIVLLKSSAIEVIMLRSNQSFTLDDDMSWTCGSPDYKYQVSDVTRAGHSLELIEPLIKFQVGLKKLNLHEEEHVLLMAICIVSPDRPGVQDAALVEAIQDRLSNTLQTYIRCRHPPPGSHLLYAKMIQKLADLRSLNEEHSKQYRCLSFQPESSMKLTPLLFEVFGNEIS
# Outline: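 Bovine thymus VDR in 0.05 M phosphate buffer (pH 7.4) with 0.3 M KCl and 5 mM DTT. Incubated 19 h at 4 °C with 0.072 nM [3H]1α,25(OH)2D3 plus graded amounts of analog or vehicle. Bound and free ligand separated on dextran-coated charcoal (20 min, 4 °C), then centrifuged at 1000g. Supernatant radioactivity counted; run in duplicate.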
# [5] = molecular target: T1, Vitamin D3 receptor (Homo sapiens); test: Transactivation of human VDR expressed in COS-7 cells transfected with mouse osteopontin VDRE at >1 uM measured after 24 hrs by luciferase based reporter gene assay; format: cell-based; outline: as §2
Compound,Activity [1],Activity [3],further results
C[C@H](CCC(=O)O)[C@H]1CC[C@H]2[C@@H]3CC[C@@H]4C[C@H](OC(=O)c5ccccc5)CC[C@]4(C)[C@H]3CC[C@]12C,inactive,,
CC(=O)O[C@@H]1CC[C@@]2(C)[C@H](CC[C@@H]3[C@@H]2CC[C@]2(C)[C@@H]([C@H](C)CCC(=O)O)CC[C@@H]32)C1,,Active,Activity [2]: Active
COC(=O)O[C@@H]1CC[C@@]2(C)[C@H](CC[C@@H]3[C@@H]2CC[C@]2(C)[C@@H]([C@H](C)CCC(=O)O)CC[C@@H]32)C1,inactive,,
C[C@H](CCC(=O)O)[C@H]1CC[C@H]2[C@@H]3CC[C@@H]4C[C@H](NS(C)(=O)=O)CC[C@]4(C)[C@H]3CC[C@]12C,Active,,
C[C@H](CCC(=O)O)[C@H]1CC[C@H]2[C@@H]3CC[C@@H]4C[C@H](OS(C)(=O)=O)CC[C@]4(C)[C@H]3CC[C@]12C,,Active,Activity [4]: Active
C[C@H](CCC(=O)O)[C@H]1CC[C@H]2[C@@H]3CC[C@@H]4C[C@H](OC(=O)C(F)(F)F)CC[C@]4(C)[C@H]3CC[C@]12C,inactive,,Activity [5]: Active
